Test results reported in ChEMBL document CHEMBL1130120, “N-arylpiperazinyl-N'-propylamino derivatives of heteroaryl amides as functional uroselective alpha 1-adrenoceptor antagonists” (J Med Chem, 1997).

How the values were obtained:
[1] = biological target: T1, 5-hydroxytryptamine receptor 1A (Mus musculus) (UniProt Q64264); assay: The compound's binding affinity against 5-hydroxytryptamine 1A receptor
T1 sequence (whole entry): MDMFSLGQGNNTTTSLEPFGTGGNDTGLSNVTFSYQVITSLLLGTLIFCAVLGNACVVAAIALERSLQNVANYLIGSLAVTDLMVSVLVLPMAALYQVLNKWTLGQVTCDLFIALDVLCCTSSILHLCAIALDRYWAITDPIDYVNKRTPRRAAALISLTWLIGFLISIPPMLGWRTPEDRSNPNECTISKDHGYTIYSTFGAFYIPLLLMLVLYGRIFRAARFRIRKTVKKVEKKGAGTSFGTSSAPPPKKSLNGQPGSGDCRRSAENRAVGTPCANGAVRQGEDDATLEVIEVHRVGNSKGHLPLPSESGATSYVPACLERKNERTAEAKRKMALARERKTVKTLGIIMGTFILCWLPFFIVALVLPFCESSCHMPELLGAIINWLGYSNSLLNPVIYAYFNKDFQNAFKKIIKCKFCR

[2] = biological target: T2, Alpha-1D adrenergic receptor (Rattus norvegicus, UniProt P23944); assay: Antagonistic activity against rat aorta for affinity estimates representative of the Alpha-1D adrenergic receptor; assay type: functional, tissue-based; conditions: read-out: pA2 (converted)
T2 sequence (P23944 whole entry): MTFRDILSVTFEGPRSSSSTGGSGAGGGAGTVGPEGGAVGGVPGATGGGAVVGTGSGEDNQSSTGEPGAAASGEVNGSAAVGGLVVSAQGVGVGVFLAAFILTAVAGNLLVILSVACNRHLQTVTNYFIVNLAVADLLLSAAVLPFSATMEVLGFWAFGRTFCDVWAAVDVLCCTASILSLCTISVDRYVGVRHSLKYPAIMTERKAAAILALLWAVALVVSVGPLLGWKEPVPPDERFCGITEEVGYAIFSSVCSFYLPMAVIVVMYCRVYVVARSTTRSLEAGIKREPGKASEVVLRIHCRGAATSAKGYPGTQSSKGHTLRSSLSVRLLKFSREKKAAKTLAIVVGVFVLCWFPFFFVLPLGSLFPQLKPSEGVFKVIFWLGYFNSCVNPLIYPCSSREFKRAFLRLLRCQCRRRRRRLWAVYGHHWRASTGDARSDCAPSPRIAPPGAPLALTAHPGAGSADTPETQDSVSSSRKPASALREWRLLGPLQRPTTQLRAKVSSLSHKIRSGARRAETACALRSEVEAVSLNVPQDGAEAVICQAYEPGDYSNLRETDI
How it was run: (§1)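 Isolated smooth-muscle tissue with cumulative norepinephrine concentration–effect curves (rat aorta, human lower urinary tract). Affinity obtained by full Schild regression for some antagonists. […] Competitive, reversible interaction at a single subtype assumed.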

[3] = biological target: T3, Alpha-1A adrenergic receptor (Oryctolagus cuniculus, UniProt O02824); assay: Antagonistic activity against alpha 1A/1L receptor was assessed in a rabbit bladder neck functional assay; conditions: read-out: pA2 (converted)
T3 sequence (O02824 whole entry): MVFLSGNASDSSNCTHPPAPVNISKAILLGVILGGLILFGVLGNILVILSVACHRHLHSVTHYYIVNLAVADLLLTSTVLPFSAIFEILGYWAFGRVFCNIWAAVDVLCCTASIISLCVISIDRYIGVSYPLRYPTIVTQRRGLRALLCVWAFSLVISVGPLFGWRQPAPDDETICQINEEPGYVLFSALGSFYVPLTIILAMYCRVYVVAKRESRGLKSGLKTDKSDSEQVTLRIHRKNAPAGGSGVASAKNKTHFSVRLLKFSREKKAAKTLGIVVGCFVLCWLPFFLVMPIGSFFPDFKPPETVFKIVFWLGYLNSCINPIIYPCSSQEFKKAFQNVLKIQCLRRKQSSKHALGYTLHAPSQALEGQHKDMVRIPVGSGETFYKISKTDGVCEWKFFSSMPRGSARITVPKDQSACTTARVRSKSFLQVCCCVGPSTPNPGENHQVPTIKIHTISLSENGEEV

D(2) dopamine receptor = D(2) dopamine receptor (Homo sapiens, UniProt P14416); assay: The compound's binding affinity against Dopamine receptor D2
[4] = biological target: T4, Alpha-1A adrenergic receptor (Bos taurus, UniProt P18130); assay: The compound was screened in vitro for the displacement of [3H]prazosin binding to bovine Alpha-1A adrenergic receptor
T4 sequence (P18130 whole entry): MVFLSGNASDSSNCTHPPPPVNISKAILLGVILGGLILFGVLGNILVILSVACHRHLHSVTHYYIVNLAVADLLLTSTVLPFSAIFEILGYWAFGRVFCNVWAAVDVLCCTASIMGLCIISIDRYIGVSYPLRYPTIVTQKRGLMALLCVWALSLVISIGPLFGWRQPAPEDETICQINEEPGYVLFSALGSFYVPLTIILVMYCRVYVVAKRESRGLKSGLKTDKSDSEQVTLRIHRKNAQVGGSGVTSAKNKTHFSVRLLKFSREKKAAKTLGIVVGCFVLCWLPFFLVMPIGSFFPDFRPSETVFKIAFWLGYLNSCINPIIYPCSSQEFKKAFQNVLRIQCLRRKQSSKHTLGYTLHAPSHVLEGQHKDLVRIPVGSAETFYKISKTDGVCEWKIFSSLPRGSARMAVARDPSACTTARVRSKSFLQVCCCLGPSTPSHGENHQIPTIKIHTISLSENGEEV

[5] = biological target: Adrenergic receptor alpha-1 (Homo sapiens) (UniProt P35348+P25100+P35368); assay: The compound was screened in vitro for functional activity against Alpha-1 adrenergic receptor subtypes of human prostate tissue; how it was run: as §1
[6] = biological target: T5, Adrenergic receptor alpha-1 (Homo sapiens, UniProt P35348+P25100+P35368); assay: Activity against Alpha-1 adrenergic receptor subtypes of human prostate tissue; assay type: functional
T5 sequence (P35348 whole entry): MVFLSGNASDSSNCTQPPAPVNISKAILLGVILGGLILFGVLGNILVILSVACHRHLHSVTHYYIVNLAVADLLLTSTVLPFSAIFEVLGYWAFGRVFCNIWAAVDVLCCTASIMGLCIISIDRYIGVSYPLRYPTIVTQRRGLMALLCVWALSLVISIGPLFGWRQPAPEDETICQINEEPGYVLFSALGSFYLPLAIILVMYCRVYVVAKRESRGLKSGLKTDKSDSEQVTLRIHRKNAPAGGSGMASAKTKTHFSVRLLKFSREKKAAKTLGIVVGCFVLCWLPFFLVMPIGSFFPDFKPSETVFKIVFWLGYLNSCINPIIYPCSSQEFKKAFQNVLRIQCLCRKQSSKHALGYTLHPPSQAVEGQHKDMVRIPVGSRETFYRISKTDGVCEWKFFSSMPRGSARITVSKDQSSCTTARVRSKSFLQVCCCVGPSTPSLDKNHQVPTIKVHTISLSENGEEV
T5 sequence (P25100 whole entry): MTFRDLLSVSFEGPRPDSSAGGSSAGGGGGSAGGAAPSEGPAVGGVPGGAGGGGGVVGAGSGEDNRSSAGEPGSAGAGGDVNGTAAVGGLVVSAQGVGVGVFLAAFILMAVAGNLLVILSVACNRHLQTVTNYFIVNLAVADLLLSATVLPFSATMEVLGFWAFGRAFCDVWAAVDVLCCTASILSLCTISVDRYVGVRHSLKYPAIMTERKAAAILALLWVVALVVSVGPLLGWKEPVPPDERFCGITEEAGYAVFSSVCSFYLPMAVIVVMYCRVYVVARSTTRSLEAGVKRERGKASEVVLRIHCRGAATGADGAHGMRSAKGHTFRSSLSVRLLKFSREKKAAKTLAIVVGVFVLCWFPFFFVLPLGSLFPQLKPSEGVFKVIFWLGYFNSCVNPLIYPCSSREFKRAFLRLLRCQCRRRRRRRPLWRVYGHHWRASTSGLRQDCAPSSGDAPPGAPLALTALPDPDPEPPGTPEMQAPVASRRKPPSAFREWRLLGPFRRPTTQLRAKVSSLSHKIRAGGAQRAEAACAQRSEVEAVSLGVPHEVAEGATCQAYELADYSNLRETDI
T5 sequence (P35368 whole entry): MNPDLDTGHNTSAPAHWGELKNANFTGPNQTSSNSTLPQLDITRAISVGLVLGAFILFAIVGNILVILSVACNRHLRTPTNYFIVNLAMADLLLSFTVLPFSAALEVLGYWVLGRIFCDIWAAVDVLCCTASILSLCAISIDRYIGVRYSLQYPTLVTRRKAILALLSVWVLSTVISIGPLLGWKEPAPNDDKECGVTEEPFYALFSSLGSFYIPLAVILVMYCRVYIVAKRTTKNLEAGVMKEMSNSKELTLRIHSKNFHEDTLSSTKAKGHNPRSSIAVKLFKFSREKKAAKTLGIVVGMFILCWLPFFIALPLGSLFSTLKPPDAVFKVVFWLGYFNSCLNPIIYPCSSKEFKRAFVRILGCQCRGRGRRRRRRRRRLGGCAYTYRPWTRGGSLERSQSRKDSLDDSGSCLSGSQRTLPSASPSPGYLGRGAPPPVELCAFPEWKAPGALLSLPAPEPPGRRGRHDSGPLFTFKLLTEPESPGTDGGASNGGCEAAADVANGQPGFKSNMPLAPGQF
How it was run: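 Isolated smooth-muscle tissue with cumulative norepinephrine concentration–effect curves (rat aorta, human lower urinary tract). Affinity obtained by full Schild regression for some antagonists. Competitive, reversible interaction at a single subtype assumed.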

[7] = biological target: T4, Alpha-1A adrenergic receptor; assay: In vitro for the displacement of [3H]prazosin binding to bovine Alpha-1A adrenergic receptor
[8] = biological target: T6, Alpha-2B adrenergic receptor (Rattus norvegicus, UniProt P19328); assay: The compound's binding affinity against Alpha-2B adrenergic receptor from rat kidney homogenate in the presence of phentolamine
T6 sequence (P19328 whole entry): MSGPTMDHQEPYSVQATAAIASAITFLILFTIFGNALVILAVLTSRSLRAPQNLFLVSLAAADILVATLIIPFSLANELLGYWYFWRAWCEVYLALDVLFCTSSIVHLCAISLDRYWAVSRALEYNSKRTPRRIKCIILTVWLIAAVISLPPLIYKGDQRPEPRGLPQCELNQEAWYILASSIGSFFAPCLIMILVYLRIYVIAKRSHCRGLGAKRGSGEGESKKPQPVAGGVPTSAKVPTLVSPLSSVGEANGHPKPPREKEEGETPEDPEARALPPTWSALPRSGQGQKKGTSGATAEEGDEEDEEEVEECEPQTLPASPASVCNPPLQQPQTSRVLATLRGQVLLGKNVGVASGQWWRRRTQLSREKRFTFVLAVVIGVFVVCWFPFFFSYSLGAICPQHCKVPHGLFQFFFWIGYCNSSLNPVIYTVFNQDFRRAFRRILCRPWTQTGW

Sequence of D(2) dopamine receptor (P14416 whole entry): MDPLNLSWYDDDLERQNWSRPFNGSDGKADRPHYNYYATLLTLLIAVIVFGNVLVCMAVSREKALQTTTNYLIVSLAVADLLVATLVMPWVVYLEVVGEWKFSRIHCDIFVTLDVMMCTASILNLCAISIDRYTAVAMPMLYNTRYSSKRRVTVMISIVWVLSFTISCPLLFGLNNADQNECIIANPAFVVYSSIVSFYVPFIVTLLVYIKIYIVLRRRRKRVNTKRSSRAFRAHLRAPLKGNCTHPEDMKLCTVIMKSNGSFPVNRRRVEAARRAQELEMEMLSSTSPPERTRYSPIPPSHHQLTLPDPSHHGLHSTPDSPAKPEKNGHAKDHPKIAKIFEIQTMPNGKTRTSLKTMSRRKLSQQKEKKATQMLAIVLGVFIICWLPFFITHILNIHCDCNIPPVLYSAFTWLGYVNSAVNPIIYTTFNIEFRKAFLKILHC

pKi [1] | Kb [2] | Kb [3] | pKi (D(2) dopamine receptor) | Ki [4] | pA2 [5] | pA2 [6] | Ki [7] | Ki [8] | Ki (D(2) dopamine receptor) | SMILES
7.6 | 20 nM | 1.58 nM | 7.4 | 0.794 nM | 8.5 | – | – | – | – | COc1ccccc1N1CCN(CCCNc2ncccc2C(=O)N(C)C)CC1
7.5 | 126 nM | 0.501 nM | 8.1 | – | 9 | – | – | – | – | Cc1nn(C)c2ncc(C(=O)N(C)C)c(NCCCN3CCN(c4ccccc4OCC(F)(F)F)CC3)c12
6.7 | 63.1 nM | 1.58 nM | 6.7 | – | 8.5 | – | – | – | – | COc1cc(F)ccc1N1CCN(CCCNc2ncccc2C(=O)N(C)C)CC1
– | 10 nM | 1.26 nM | – | – | – | 8.7 | 1.58 nM | – | – | COc1ccccc1N1CCN(CCCNc2ncccc2C(=O)NC(C)(C)C)CC1
– | 63.1 nM | 1.26 nM | – | – | – | – | – | 79.4 nM | 126 nM | CN(C)C(=O)c1cccnc1NCCCN1CCN(c2ccccc2-c2ccccc2)CC1
6.5 | 316 nM | 1.26 nM | 6.4 | – | 9.3 | – | – | – | – | COc1cc(F)ccc1N1CCN(CCCNc2c(C(=O)N(C)C)cnc3c2c(C)nn3C)CC1
